An excerpt weighted towards active compounds, which were near 4.1% of everything screened.
hERG rescue = compounds protecting human hERG from proarrhythmic drug block | Q12809 | activation (rescue from dofetilide block), less the hit threshold, % at 10 µM | CHO-hERG, FluxOR thallium flux, dofetilide IC70 present | 310,000 compounds, 0.51% hits;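 active means activation above the mean of controls blocked by dofetilide plus 5 SD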;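 further: thallium influx through hERG after potassium depolarization seen as dye fluorescence rise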
KCNQ1 pot = potentiates or activates the human KCNQ1 potassium channel; 310,000 compounds, 0.35% hits; B-score at 10 µM; CHO-K1 KCNQ1, thallium flux FluxOR fluorescence; stronger effect = higher value;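 active means fluorescence ratio B-score, a plate-corrected score, at least three library SD, with initial intensity B-score within 5 SD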
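Medium – assay buffer, equal DMSO in all wells · Material – CHO-K1 cell line with stable KCNQ1 potassium channel expression · Signal – kinetic FluxOR thallium fluorescence, 10-s 1-Hz baseline, 110-s post-stimulus read · Compound – single concentration per compound, DMSO matched to controls · Schedule – 37 °C overnight plating, 90-min dark dye load, 20-min compound pretreatment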
KCNK9 block = blocks the human KCNK9 two-pore domain potassium channel. HEK293 KCNK9, FluxOR thallium flux fluorescence; stronger effect = lower value. B-score at 10 µM. 310,000 compounds, 1.2% hits. AID 488922;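 active means ratio B-score over 3 SD below the library mean, with starting fluorescence within 5 SD of its mean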;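 further: negative B-score means less thallium flux so channel inhibition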
KCC2 mod = KCC2 (human) Cl- transport modulation. Q9H2X9. KCC2 cells, thallium flux FluoZin-2 fluorescence. B-score of Tl+ flux slope (higher = more flux/activation; lower = inhibition) at 10 µM. 190,000 compounds, 2.2% hits;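 active means thallium flux slope and its plate-corrected score both differing from the plate sample mean at a set confidence after two filtering rounds, in either direction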;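 further: slope of fluorescence scaled to starting intensity during 10 to 20 s after thallium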
Target sequence (Q9H2X9 whole entry, looked up): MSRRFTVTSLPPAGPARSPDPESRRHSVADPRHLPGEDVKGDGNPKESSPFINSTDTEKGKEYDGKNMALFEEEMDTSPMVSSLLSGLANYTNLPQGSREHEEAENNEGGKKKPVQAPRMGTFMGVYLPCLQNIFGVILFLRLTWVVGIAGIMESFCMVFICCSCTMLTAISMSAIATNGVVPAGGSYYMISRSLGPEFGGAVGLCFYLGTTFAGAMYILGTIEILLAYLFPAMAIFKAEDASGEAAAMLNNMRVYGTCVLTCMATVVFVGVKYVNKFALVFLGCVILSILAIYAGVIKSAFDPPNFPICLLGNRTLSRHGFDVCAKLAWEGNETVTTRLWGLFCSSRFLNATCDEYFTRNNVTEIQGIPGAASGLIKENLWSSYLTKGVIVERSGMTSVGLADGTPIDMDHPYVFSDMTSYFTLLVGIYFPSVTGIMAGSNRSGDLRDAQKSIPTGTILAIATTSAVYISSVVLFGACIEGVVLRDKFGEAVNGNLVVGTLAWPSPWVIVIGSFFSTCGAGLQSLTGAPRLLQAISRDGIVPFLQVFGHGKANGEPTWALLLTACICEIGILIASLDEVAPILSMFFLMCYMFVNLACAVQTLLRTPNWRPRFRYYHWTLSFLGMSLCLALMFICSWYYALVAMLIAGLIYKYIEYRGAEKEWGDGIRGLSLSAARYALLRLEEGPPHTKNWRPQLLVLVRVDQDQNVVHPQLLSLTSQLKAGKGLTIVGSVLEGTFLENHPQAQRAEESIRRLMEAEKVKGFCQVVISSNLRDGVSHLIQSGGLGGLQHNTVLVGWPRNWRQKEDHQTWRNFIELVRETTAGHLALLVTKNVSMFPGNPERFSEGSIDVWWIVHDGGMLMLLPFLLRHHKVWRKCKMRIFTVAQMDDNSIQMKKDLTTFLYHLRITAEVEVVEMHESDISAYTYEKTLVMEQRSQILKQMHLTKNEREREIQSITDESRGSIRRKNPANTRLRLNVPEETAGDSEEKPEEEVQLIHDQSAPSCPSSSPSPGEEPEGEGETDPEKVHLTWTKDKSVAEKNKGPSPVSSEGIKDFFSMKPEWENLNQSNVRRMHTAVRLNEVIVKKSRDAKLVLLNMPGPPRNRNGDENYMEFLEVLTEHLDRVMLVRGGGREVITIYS
KCNK3 inh = human KCNK3 channel inhibition, primary screen. O14649. CHO-KCNK3 thallium flux, FluxOR fluorescence; stronger effect = lower value. B-score at 10 µM. 340,000 compounds, 0.84% hits;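 active means B-score under library mean minus 4 SD, starting fluorescence ratio at most library mean plus 5 SD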;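 further: more negative B-score means stronger inhibition of thallium flux through KCNK3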
KCNQ1 inh = blocks the human KCNQ1 potassium channel. B-score at 10 µM. CHO-K1 KCNQ1, FluxOR thallium flux fluorescence; stronger effect = higher value. 310,000 compounds, 1.3% hits;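 active means compounds whose thallium flux B-score, printed positive for inhibition, exceeds three library SD while starting fluorescence stays within three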;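 further: channel opened by potassium depolarization with thallium stimulus after 20 min compound exposure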
KCC2 sec1 = KCC2 (human) modulation, secondary assay. shares compounds with KCC2 mod. HEK293-KCC2, thallium flux, FluoZin2 fluorescence; stronger effect = higher value. normalised thallium flux (F/F0 slope) at 10 µM. 3,700 compounds, 15% hits. AID 1713;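 active means thallium flux slope above the same plate's solvent-only control mean plus 3 SD; inconclusive means the two replicate wells disagree; inactive means no significant difference from solvent-only control wells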
KCC2 bumet counter = thallium flux despite bumetanide block in KCC2 cells, secondary assay 3. HEK293-KCC2 + bumetanide/ouabain, thallium flux FluoZin2; stronger effect = higher value. AID 1714. normalized thallium flux at 10 µM. shares compounds with KCC2 mod. 3,700 compounds, 49% hits;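 active means thallium entry rate above the same plate's blocked-transporter control wells by more than 3 SD; inconclusive means the two repeat wells disagree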;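 further: raw slope of fluorescence over initial fluorescence between 10 and 20 s after thallium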
KCC2 secondary2 = confirmation of human KCC2 transport modulators; normalized thallium flux at 10 µM; AID 1715; HEK293-KCC2, thallium flux FluoZin2 fluorescence; actives lie on both sides; F/F0 rise rate, 10–20 s post-thallium; 3,700 compounds, 23% hits; shares compounds with KCC2 mod;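 active means thallium flux slope more than 3 SD above or below the plate's solvent-only control mean, mostly below; inconclusive means the two repeat wells disagreed; inactive means no significant shift from solvent-only controls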
HEK293 Tl flux = acts in parental HEK cells, KCC2 counter-screen. AID 1716. 3,700 compounds, 46% hits. shares compounds with KCC2 mod. thallium flux rate (normalised fluorescence) at 10 µM. HEK293 parental cells, thallium flux FluoZin2, ouabain; baseline-ratio fluorescence slope, 10–20 s after thallium;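 active means thallium flux rate significantly above the same plate's solvent-only control wells, beyond their mean plus 3 SD; inconclusive means the two replicate wells gave conflicting results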
KCC2 retest ouab = KCC2 (human) modulation, ouabain retest; AID 1717; raw Tl+ flux slope (below DMSO = inhibition, above = activation) at 10 µM; shares compounds with KCC2 mod; 3,700 compounds, 48% hits; HEK293-KCC2, thallium flux FluoZin2 fluorescence; bidirectional: low = inhibitor, high = activator;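 active means thallium flux slope beyond 3 SD from same-plate DMSO control mean in most replicates, usually higher, sometimes lower; inconclusive means repeat tests gave conflicting results; inactive means no significant difference from controls in most replicates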;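 further: slope of initial-normalized fluorescence between seconds 10 and 20 after thallium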
HEK counter2 = acts in parental HEK cells, second KCC2 counter-screen; shares compounds with KCC2 mod; HEK293 parental, thallium flux FluoZin-2 fluorescence slope; thallium flux slope at 10 µM; 3,700 compounds, 33% hits;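 active means thallium flux slope above the same plate's solvent-control mean plus 3 SD in both duplicate wells; inconclusive means duplicate wells that disagreed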;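 further: run without ouabain in cells lacking the KCC2 cotransporter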
Large screens that a line does not name were inactive (follow-up assays come after a bar, where shown).

CCCC(=O)Nc1cccc(-c2nc3cc(C)c(C)cc3o2)c1	none (no result: KCC2 mod) | KCC2 sec1 inactive | KCC2 bumet counter inactive | KCC2 secondary2 inactive | HEK293 Tl flux inactive | KCC2 retest ouab inactive | HEK counter2 inactive
N#Cc1ccccc1CSc1nc2ccc(NC(=O)c3ccccc3C(=O)O)cc2s1	KCC2 mod -3.6 | KCC2 sec1 inactive | KCC2 bumet counter inactive | KCC2 secondary2 inactive | HEK293 Tl flux inactive | KCC2 retest ouab 0.017 | HEK counter2 inactive
CCN(CCO)c1ccc(NC(=S)Nc2cccc(S(=O)(=O)N(C)C)c2)cc1	none
Cc1ccc(S(=O)(=O)N2CCC(C(=O)OC(C)C(=O)N(C)c3ccccc3)CC2)cc1C (stereo not given)	none (no result: hERG rescue, KCNQ1 pot, KCNK9 block, KCC2 mod, KCNQ1 inh)
Cc1ccc(N=Nc2c(C)[nH]n(C(N)=S)c2=O)cc1C	KCC2 mod 16.3 | KCC2 sec1 inactive | KCC2 bumet counter 0.0673 | KCC2 secondary2 inactive | HEK293 Tl flux 0.0211 | KCC2 retest ouab 0.0602 | HEK counter2 inactive
Cc1nnc(NC(=O)CSc2nc(CC(C)C)nc3c2c(=O)n(C)c(=O)n3C)s1	none
O=C(NNC(=O)c1ccc2ccccc2c1)c1cccc(Cl)c1	none (no result: hERG rescue, KCNQ1 pot, KCNK9 block, KCC2 mod, KCNQ1 inh)
COc1cccc(NC(=O)CN(C)C(=O)c2cc(-c3ccccc3)nc3ccccc23)c1	none (no result: KCC2 mod)
Cc1cc(C)n2nc(C(=O)OCC(=O)NNC(=O)c3ccccc3)nc2n1	none (no result: hERG rescue, KCNQ1 pot, KCNK9 block, KCC2 mod, KCNQ1 inh)
COc1cc2c(cc1OC)C(C)N(C(=S)NC(=O)c1ccccc1)CC2 (stereo not given)	KCC2 mod 20.5 | KCC2 sec1 inconclusive | KCC2 bumet counter 0.0625 | KCC2 secondary2 0.0431 | HEK293 Tl flux 0.0413 | KCC2 retest ouab 0.0486 | HEK counter2 0.0295
CCOc1ccc(CCNC(=O)c2cc3sccc3n2C)cc1OCC	KCC2 mod 3.88 | KCC2 sec1 inactive | KCC2 bumet counter inactive | KCC2 secondary2 inconclusive | HEK293 Tl flux inconclusive | KCC2 retest ouab inactive | HEK counter2 inactive
CCCCCCc1cc2cc(-c3nnc(-c4ccccc4O)o3)c(=O)oc2cc1O	none
Cc1cc(/C=C2\NC(=S)N(C)C2=O)ccc1N1CCCC1	KCC2 mod 6.43 | KCC2 sec1 inactive | KCC2 bumet counter 0.0118 | KCC2 secondary2 inconclusive | HEK293 Tl flux inconclusive | KCC2 retest ouab inactive | HEK counter2 inactive
N#CC1=C(N)N=C(SCc2ccccc2)C(C(N)=O)C12CCCCC2 (stereo not given)	KCC2 mod -5.54 | KCC2 sec1 inactive | KCC2 bumet counter 0.0094 | KCC2 secondary2 inconclusive | HEK293 Tl flux inactive | KCC2 retest ouab 0.0145 | HEK counter2 inactive
CSc1ccc(NC(=O)NCCN2CCc3ccccc3C2)cc1	KCC2 mod -3.9 | KCC2 sec1 inactive | KCC2 bumet counter inactive | KCC2 secondary2 0.025 | HEK293 Tl flux inactive | KCC2 retest ouab inactive | HEK counter2 inactive
CC(NC(=O)c1cccc(S(=O)(=O)N(C)c2ccccc2)c1)c1cccnc1 (stereo not given)	none (no result: hERG rescue, KCNQ1 pot, KCNK9 block, KCC2 mod, KCNQ1 inh)
FC(F)(F)c1ccc(Cl)c(NC(=S)NC2CC2)c1	KCC2 mod 4.2 | KCC2 sec1 inactive | KCC2 bumet counter inactive | KCC2 secondary2 inactive | HEK293 Tl flux inactive | KCC2 retest ouab inactive | HEK counter2 inactive
CCOC(=O)/C=C1/N(C)c2ccccc2C1(C)C	none
O=C(Cc1csc(-c2ccccc2)n1)NCc1cccs1	KCC2 mod -4.58 | KCC2 sec1 inactive | KCC2 bumet counter inactive | KCC2 secondary2 inconclusive | HEK293 Tl flux inconclusive | KCC2 retest ouab 0.0128 | HEK counter2 inactive
Cc1cc(C)c(S(=O)(=O)/N=C2/C=C(SCC(=O)O)C(=O)c3ccccc32)cc1C	KCC2 mod -4.2 (no result: hERG rescue, KCNQ1 pot, KCNK9 block, KCNQ1 inh) | KCC2 sec1 inactive | KCC2 bumet counter 0.007 | KCC2 secondary2 inconclusive | HEK293 Tl flux inactive | KCC2 retest ouab inactive | HEK counter2 inactive
NC(=O)Cc1ccc(C(=O)CSc2nnc(-c3ccncc3)n2C2CC2)s1	none (no result: hERG rescue, KCNQ1 pot, KCNK9 block, KCC2 mod, KCNQ1 inh)
O=C(Nc1c(Cl)cc2c(c1Cl)Cc1cc([N+](=O)[O-])ccc1-2)C(Cl)Cl	none (no result: hERG rescue, KCNQ1 pot, KCNK9 block, KCC2 mod, KCNQ1 inh)
COc1cccc(COc2ccc3c(C)c(Cc4ccccc4)c(=O)oc3c2)c1	none (no result: KCC2 mod)
CCc1ccc(-c2cn(C3CCCCC3)c(=S)[nH]2)cc1	KCC2 mod 6 | KCC2 sec1 inactive | KCC2 bumet counter 0.05 | KCC2 secondary2 inactive | HEK293 Tl flux 0.012 | KCC2 retest ouab 0.023 | HEK counter2 inconclusive
CC(Sc1nncn1C)C(=O)Nc1ccc(N2CCCCC2)cc1 (stereo not given)	none (no result: hERG rescue, KCNQ1 pot, KCNK9 block, KCC2 mod, KCNQ1 inh)
NC(=S)Nc1ncc(C(F)(F)F)cc1Cl	KCC2 mod 16 | KCC2 sec1 inactive | KCC2 bumet counter 0.059 | KCC2 secondary2 0.047 | HEK293 Tl flux 0.036 | KCC2 retest ouab 0.047 | HEK counter2 0.039
O=C(NCc1ccco1)C1CCN(S(=O)(=O)c2cccc([N+](=O)[O-])c2)CC1	none (no result: KCC2 mod)
Cc1ccccc1-c1nnc(SCC(=O)Nc2cccc(C)c2C)o1	KCC2 mod -4.8 | KCC2 sec1 inactive | KCC2 bumet counter inactive | KCC2 secondary2 inactive | HEK293 Tl flux inactive | KCC2 retest ouab inactive | HEK counter2 inactive
COc1ccc(/C=N\NC(=O)c2ccccc2F)cc1COc1ccc(F)cc1	none (no result: KCC2 mod)
CCOc1ccc(C(=O)NCC2CCN(CC3CCCCC3)CC2)cc1	none (no result: KCC2 mod)

Screening results from PubChem.
